This is an account of results in ChEMBL document CHEMBL1123445, “Synthesis and antifolate properties of 5,10-methylenetetrahydro-8,10-dideazaminopterin” (J Med Chem, 1986).

Assay [1] relates to L1210. Put plainly: Compound was evaluated for inhibitory activity against DHFR in L1210 cells. It is filed as functional, cell-based, Mus musculus.
The subject of assay [2] is L1210. Put plainly: Compound was evaluated for growth inhibition in L1210 murine leukemia cells. It is filed as functional, cell-based. Conditions: Mus musculus.
Assay [3] deals with Lacticaseibacillus casei. In words: Compound was evaluated for growth inhibition in Lactobacillus casei ATCC 7469. Type of assay: functional, organism-based. The essentials:
(§1)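 Lactobacillus casei growth was measured in medium with folate at 1 ng/mL.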

For assay [4], the system named is Lacticaseibacillus casei. In words: Compound was evaluated for growth inhibition in Lactobacillus casei MTX-resistant. Type of assay: functional, organism-based. The essentials: as §1
In assay [5] the test system is Enterococcus faecium. In words: Compound was evaluated for growth inhibition in Streptococcus faecium ATCC 8043. Type of assay: functional, organism-based. The essentials: (§2)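 Bacterial growth inhibition was run in medium with folate at 1 ng/mL.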
For assay [6], the system named is Enterococcus faecium. Put plainly: Compound was evaluated for growth inhibition in Streptococcus faecium MTX-resistant. Type of assay: functional, organism-based. The essentials: as §2
The target in assay [7] is Dihydrofolate reductase (Lactobacillus casei, UniProt P00381). Put plainly: Compound was evaluated for the inhibition of dihydrofolate reductase (DHFR)derived from Lactobacillus casei. Further details: species or system Lacticaseibacillus casei.
Assay [8] deals with T1, Thymidylate synthase (Lactobacillus casei, UniProt P00469).
T1 sequence (P00469 whole entry): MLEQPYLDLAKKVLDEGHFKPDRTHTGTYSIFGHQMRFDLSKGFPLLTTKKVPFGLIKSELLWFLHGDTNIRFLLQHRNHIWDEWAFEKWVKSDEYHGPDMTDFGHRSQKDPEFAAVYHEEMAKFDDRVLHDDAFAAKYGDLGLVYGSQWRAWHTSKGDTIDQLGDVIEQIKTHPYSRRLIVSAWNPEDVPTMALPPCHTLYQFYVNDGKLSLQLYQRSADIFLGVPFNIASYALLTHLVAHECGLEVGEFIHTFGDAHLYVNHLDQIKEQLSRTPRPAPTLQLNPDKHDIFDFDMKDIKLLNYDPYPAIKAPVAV
Put plainly: Compound was evaluated for the inhibition of thymidylate synthase (TS) derived from Lactobacillus casei. Further details: species or system Lacticaseibacillus casei.

[9] abbreviates: Lacticaseibacillus casei, read-out: IC50.

≈ marks a conversion by molar mass, not a printed value. Bounds are passed on as bounds.

Sequence of Dihydrofolate reductase (P00381 whole entry): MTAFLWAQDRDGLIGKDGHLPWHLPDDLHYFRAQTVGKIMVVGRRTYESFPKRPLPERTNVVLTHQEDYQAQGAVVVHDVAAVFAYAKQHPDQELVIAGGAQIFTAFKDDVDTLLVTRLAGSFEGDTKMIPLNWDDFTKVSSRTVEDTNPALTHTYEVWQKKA

In the case of `CN(Cc1cnc2nc(N)nc(N)c2n1)c1ccc(C(=O)N[C@@H](CCC(=O)O)C(=O)O)cc1` [METHOTREXATE], the inhibition constant (Ki) in assay [1] stood at 0.0032 nM. Further, the IC50 was 2.5 nM in assay [2]; 0.009 ng/mL (≈ 1.98e-05 µM) in assay [3]; more than 500000 ng/mL in assay [4]; 0.2 ng/mL (≈ 0.00044 µM) in assay [5]; 3300 ng/mL (≈ 7.26 µM) in assay [6].

As to `Nc1nc(N)c2c(n1)CCC1CC(c3ccc(C(=O)NC(CCC(=O)O)C(=O)O)cc3)CN21` (configuration not stated), the half-inhibitory concentration (IC50) in assay [7] was 1500 nM; in assay [2], 250 nM; in assay [3] it was 1 ng/mL (≈ 0.0022 µM); in assay [4] (setting [9]), more than 10000 ng/mL; in assay [8], more than 500000 nM; in assay [5] it was 2 ng/mL (≈ 0.0044 µM). In addition, half-maximal inhibition in assay [6] (IC50) was put at 530 ng/mL (≈ 1.17 µM). Also, in assay [1], the Ki was more than 10 nM.

Turning to `Nc1nc(N)c2c(n1)CCC1CC(c3ccc(C(=O)NC(CCC(=O)O)C(=O)O)cc3)C(=O)N21` (configuration not stated), the IC50 is 1600 nM in assay [7]; more than 10000 nM in assay [2]; 0.54 ng/mL (≈ 0.00115 µM) in assay [3]; more than 10000 ng/mL in assay [4] (setting [9]); more than 200000 nM in assay [8]; 6.2 ng/mL (≈ 0.0132 µM) in assay [5]. In assay [6], the 50% inhibitory concentration (IC50) was more than 10000 ng/mL. This compound came in with a Ki in assay [1] of more than 10 nM.
